Measurements as given in ChEMBL document CHEMBL2062509, “Synthesis of benzo-annulated tryptanthrins and their biological properties” (Bioorg Med Chem, 2012).
Converted amounts (≈) assume the structure as drawn.

Key:
[1] = molecular target: DNA topoisomerase 2-alpha (Homo sapiens) (UniProt P11388); test: Inhibition of human DNA topoisomerase 2alpha-mediated relaxation of supercoiled pBR322 DNA at 20 uM after 30 mins by agarose gel electrophoretic analysis
Method in brief: (§1)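 Human topo IIα (0.2 units) and 100 ng supercoiled pBR322, 30 min at 37 °C with or without compound in 10 mM Tris-HCl pH 7.9, 50 mM NaCl, 5 mM MgCl2, 1 mM EDTA, 1 mM ATP, 15 µg/mL BSA. Quenched with 7 mM EDTA. Resolved on 1% agarose in TAE (25 V, 4 h), ethidium-stained, supercoiled DNA quantified under UV.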

[2] = molecular target: DNA topoisomerase 2-alpha (Homo sapiens) (UniProt P11388); test: Inhibition of human DNA topoisomerase 2alpha-mediated relaxation of supercoiled pBR322 DNA at 100 uM after 30 mins by agarose gel electrophoretic analysis; method in brief: as §1
[3] = system: HCT-15; test: Cytotoxicity against human HCT15 cells after 72 hrs by MTT assay; assay type: functional, cell-based; conditions: HCT-15, 72 h
[4] = organism: Bos taurus; test: Inhibition of calf thymus DNA topoisomerase 1-mediated relaxation of supercoiled pBR322 DNA at 100 uM after 30 mins by agarose gel electrophoresis analysis
[5] = system: DU-145; test: Cytotoxicity against human DU145 cells after 72 hrs by MTT assay; assay type: functional, cell-based; conditions: DU-145, 72 h
[6] = system: T47D; test: Cytotoxicity against human T47D cells after 72 hrs by MTT assay; assay type: functional, cell-based
[7] = organism: Bos taurus; test: Inhibition of calf thymus DNA topoisomerase 1-mediated relaxation of supercoiled pBR322 DNA at 20 uM after 30 mins by agarose gel electrophoresis analysis
[8] = system: HEK293; test: Cytotoxicity against human HEK293 cells after 72 hrs by MTT assay; assay type: cell-based; conditions: HEK293, 72 h
[9] = molecular target: T1, Polyunsaturated fatty acid 5-lipoxygenase (Homo sapiens, UniProt P09917); test: Inhibition of 5-lipoxygenase
T1 sequence (P09917 whole entry): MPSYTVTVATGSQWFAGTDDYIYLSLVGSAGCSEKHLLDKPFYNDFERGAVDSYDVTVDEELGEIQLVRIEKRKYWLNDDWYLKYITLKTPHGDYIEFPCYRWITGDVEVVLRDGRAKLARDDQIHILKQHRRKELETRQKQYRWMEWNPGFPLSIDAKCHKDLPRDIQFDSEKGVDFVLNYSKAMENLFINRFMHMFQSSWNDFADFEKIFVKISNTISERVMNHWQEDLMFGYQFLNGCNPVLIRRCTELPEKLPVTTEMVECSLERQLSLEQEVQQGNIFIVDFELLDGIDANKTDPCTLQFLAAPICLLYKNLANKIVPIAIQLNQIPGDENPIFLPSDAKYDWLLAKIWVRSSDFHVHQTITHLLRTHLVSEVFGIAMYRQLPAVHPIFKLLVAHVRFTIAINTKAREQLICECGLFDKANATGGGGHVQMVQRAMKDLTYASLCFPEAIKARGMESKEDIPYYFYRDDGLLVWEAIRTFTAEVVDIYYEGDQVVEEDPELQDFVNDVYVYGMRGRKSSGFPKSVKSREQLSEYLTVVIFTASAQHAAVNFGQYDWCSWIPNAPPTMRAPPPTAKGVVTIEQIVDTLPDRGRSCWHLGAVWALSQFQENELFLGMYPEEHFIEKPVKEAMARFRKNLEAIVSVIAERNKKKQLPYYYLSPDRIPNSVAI

[10] = system: Mycobacterium tuberculosis; test: Antituberculosis activity against Mycobacterium tuberculosis; assay type: functional
[11] = system: HT-1376; test: Cytotoxicity against human HT-1376 cells; assay type: functional

Sequence of DNA topoisomerase 2-alpha (Homo sapiens) (P11388 whole entry): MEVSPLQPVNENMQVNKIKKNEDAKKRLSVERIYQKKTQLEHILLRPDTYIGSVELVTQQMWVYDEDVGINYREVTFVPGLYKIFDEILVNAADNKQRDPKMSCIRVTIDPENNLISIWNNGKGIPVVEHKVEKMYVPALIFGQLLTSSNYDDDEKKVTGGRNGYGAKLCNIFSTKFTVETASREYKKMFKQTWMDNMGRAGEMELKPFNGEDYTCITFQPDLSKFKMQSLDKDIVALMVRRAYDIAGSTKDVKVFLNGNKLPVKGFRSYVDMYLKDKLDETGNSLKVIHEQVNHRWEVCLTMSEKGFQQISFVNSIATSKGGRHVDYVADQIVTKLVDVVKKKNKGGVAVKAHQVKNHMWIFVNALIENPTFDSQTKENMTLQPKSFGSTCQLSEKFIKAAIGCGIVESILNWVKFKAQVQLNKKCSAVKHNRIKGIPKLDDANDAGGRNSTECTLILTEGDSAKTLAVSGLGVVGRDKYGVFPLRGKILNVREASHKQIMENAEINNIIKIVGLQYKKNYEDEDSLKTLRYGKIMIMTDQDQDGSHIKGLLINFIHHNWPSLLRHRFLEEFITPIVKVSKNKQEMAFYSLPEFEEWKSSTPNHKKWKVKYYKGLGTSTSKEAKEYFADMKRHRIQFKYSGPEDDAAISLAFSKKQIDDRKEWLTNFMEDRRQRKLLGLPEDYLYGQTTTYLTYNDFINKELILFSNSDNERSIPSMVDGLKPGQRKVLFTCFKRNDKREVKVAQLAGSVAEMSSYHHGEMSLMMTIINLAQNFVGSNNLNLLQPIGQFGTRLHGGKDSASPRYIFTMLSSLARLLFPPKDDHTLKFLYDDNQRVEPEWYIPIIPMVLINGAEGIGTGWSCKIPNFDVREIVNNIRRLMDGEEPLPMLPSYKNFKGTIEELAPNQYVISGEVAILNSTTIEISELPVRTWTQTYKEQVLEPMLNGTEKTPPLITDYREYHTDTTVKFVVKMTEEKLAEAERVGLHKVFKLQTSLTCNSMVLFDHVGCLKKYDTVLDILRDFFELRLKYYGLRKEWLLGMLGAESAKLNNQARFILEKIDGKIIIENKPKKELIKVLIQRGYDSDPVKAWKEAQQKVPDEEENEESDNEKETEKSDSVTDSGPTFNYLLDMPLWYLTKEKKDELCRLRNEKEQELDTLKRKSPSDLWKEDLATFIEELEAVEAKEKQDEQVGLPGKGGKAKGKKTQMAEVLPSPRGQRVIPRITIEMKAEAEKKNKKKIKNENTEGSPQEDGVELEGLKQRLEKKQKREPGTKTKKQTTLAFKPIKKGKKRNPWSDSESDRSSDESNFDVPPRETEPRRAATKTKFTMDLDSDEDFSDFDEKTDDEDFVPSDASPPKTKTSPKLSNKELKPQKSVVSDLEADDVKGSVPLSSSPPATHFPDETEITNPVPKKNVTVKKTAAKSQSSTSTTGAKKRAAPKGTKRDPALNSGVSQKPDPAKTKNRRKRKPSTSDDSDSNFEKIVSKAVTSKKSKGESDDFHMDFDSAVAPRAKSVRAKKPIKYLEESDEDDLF

Row | Compound | inhibition [1] | inhibition [2] | IC50 [3] | inhibition [4] | IC50 [5] | IC50 [6] | inhibition [7] | IC50 [8] | IC50 [9] | MIC [10] | Activity [11]
1 | O=C1c2c(ccc3ccccc23)-n2c1nc1cc3ccccc3cc1c2=O | 5.83% | 71.3% | 32.8 µM | 39.1% | 34 µM | 25.2 µM | 3.8% | 24.2 µM |  |  | 
2 | O=C1c2ccccc2-n2c1nc1ccccc1c2=O [TRYPTANTHRIN] |  | 4.54% | 8.49 µM | 68.4% | 6.22 µM | 14.3 µM | 4.09% | 4.11 µM | 150 nM | 10 µg/mL (≈ 40.3 µM) | 10 µM
3 | O=C1c2ccc3ccccc3c2-n2c1nc1cc3ccccc3cc1c2=O | 19.1% | 53.5% | 24 µM | 84.1% | 32.3 µM | 34.9 µM | 3.5% | 20.3 µM |  |  | 
4 | O=C1c2cc3ccccc3cc2-n2c1nc1cc3ccccc3cc1c2=O |  | 12.6% | 26.2 µM | 41.9% | 26.1 µM | 25.7 µM | 3.6% | 2.31 µM |  |  | 
5 | COc1cccc2c1C(=O)c1c(O)c3c(c(O)c1C2=O)C[C@@](O)(C(=O)CO)C[C@@H]3O[C@H]1C[C@H](N)[C@H](O)[C@H](C)O1 [DOXORUBICIN] |  |  | 1.76 µM |  |  | 1.82 µM |  | 1 µM |  |  | 
6 | O=C1c2ccc3ccccc3c2-n2c1nc1ccccc1c2=O |  | 14% | 12.6 µM | 53.4% | 21.4 µM | 22.8 µM | 4.1% | 22.1 µM |  |  | 
7 | CC[C@@]1(O)C(=O)OCc2c1cc1n(c2=O)Cc2cc3ccccc3nc2-1 [CAMPTOTHECIN] |  |  | 9.92 µM | 63.1% | 9.29 µM | 9.17 µM | 26.3% | 7.94 µM |  |  | 
8 | O=C1c2cc3ccccc3cc2-n2c1nc1ccccc1c2=O | 5.95% | 75.9% | 6.15 µM | 69.6% | 17.8 µM | 21.5 µM | 5.4% | 10.7 µM |  |  | 
9 | O=C1c2ccccc2-n2c1nc1cc3ccccc3cc1c2=O [BENZO[K]TRYPTANTHRIN] |  | 16% | 25.8 µM | 18.8% | 26 µM | 23.1 µM |  | 31.5 µM |  |  | 
10 | COc1cc([C@@H]2c3cc4c(cc3[C@@H](O[C@@H]3O[C@@H]5CO[C@@H](C)O[C@H]5[C@H](O)[C@H]3O)[C@H]3COC(=O)[C@H]23)OCO4)cc(OC)c1O [ETOPOSIDE] |  |  | 0.28 µM |  | 1.42 µM | 1.21 µM |  | 0.41 µM |  |  | 
11 | O=C1c2c(ccc3ccccc23)-n2c1nc1ccccc1c2=O |  | 8.13% | 24.7 µM | 47.8% | 27.7 µM | 31.3 µM | 4.9% | 25.7 µM |  |  | 
